Measured values collected from several papers.
Protocols differ between the studies behind these lines.
Read-out: DPPH scavenging

SMILES | test | IC50
CCCCCCCCOc1ccc(NC(=O)Cc2c[nH]c3ccccc23)cc1 | – | 2.45 µM
COc1ccc(-c2nc3ccccc3[nH]2)cc1OCc1ccccc1 | absorbance | 1.48 µM
Cc1ccc(C)c(NC(=O)Cc2c[nH]c3ccccc23)c1 | – | 1.79 µM
Cc1c(C)c2c(c(C)c1O)CCC(C)(C(=O)O)O2 (stereo not shown) | absorbance | 7.06 µg/mL
COc1cc(C(CC(=O)c2ccc(Cl)cc2)NCCc2ccc(O)c(O)c2)ccc1O (stereo not shown) | – | 15.3 µg/mL
O=C(Cc1c[nH]c2ccccc12)Nc1cccc(F)c1 | – | 1.53 µM
COc1cc(C=Cc2cc(-c3ccc(N(C)C)cc3)nc(O)n2)ccc1O | – | 32.5 µg/mL
Cc1cc(C(C)(C)C)c(O)c(C(C)(C)C)c1 | – | 25.2 µg/mL
COc1cc(NC(=O)Cc2c[nH]c3ccccc23)ccc1C | – | 1.53 µM
COc1ccc(-c2nc3cc(F)ccc3[nH]2)cc1OCc1ccccc1 | absorbance | 2.58 µM
COc1cc(C(CC(=O)c2ccc(C(C)(C)C)cc2)NCCc2ccc(O)c(O)c2)ccc1O (stereo not shown) | – | 15.6 µg/mL
O=C(Cc1c[nH]c2ccccc12)Nc1ccc(F)cc1F | – | 1.71 µM
O=C1O[C@H]([C@@H](O)CO)C(O)=C1O | – | 4.96 µM
O=c1c(O[C@@H]2O[C@H](CO)[C@@H](O)[C@H](O)[C@H]2O)c(-c2ccc(O)c(O)c2)oc2cc(O)cc(O)c12 | absorbance | 90.5 µM
COc1ccc(-c2nc3cc(C)c(C)cc3[nH]2)cc1OCc1ccccc1 | absorbance | 1.82 µM
COc1cc(C(CC(=O)c2ccc(C)cc2)NCCc2ccc(O)c(O)c2)ccc1O (stereo not shown) | – | 21.1 µg/mL
COc1cc(-c2oc3cc(O)cc(O)c3c(=O)c2O[C@@H]2O[C@H](CO)[C@@H](O)[C@H](O)[C@H]2O)ccc1O | absorbance | > 500 µM
Cc1cc(C(C)(C)C)c(O)c(C(C)(C)C)c1 | absorbance | 25.9 µg/mL
CCOC(=O)c1cc(O)c(O)c(O)c1 | absorbance | 43.4 µM
Cc1ccc(Cl)cc1NC(=O)Cc1c[nH]c2ccccc12 | – | 1.62 µM
O=c1oc2c(O)c(O)cc3c(=O)oc4c(O)c(O)cc1c4c23 | absorbance | 67.8 µM
COc1ccc(-c2nc3cc([N+](=O)[O-])ccc3[nH]2)cc1OCc1ccccc1 | absorbance | 2.57 µM
